The subject of test [1] is Spinacia oleracea. Description: In vitro inhibition of basal rate of photosynthetic electron transport (Hill reaction) in active intact chloroplast thylakoid membrane of Spinacia oleracea (spinach) leaves assessed as light-driven ferricyanide reduction at 10 uM measured at 24 degC at 30 secs intervals for 10 min (reference value: 100 +/-3.1%). The arrangement: scale not given: the % may be the effect or the level left.

Test [2] deals with Spinacia oleracea. Description: In vitro inhibition of basal rate of photosynthetic electron transport (Hill reaction) in active intact chloroplast thylakoid membrane of Spinacia oleracea (spinach) leaves assessed as light-driven ferricyanide reduction at 5 uM measured at 24 degC at 30 secs intervals for 10 min (reference value: 100 +/-3.1%). Set-up: scale not given: the % may be the effect or the level left.

The test system of test [3] is Auxenochlorella protothecoides. Description: In vivo inhibition of photosynthetic activity in intact Auxenochlorella protothecoides ATCC 30411 cells assessed as light-driven oxygen evolution rate at 100 uM measured at 24 degC every 15 sec upto 8 min by polarographic analysis in presence of 0.001% Triton X-100 (reference value: 100 +/-5.1%). Format: functional. The arrangement: scale not given: the % may be the effect or the level left.

The test system of test [4] is Auxenochlorella protothecoides. Description: In vivo inhibition of photosynthetic activity in intact Auxenochlorella protothecoides ATCC 30411 cells assessed as light-driven oxygen evolution rate at 10 uM measured at 24 degC every 15 sec upto 8 min by polarographic analysis in presence of 0.001% Triton X-100 (reference value: 100 +/-5.1%). Format: functional. Set-up: scale not given: the % may be the effect or the level left.

Test [5] relates to Auxenochlorella protothecoides. Description: In vivo inhibition of photosynthetic activity in intact Auxenochlorella protothecoides ATCC 30411 cells assessed as light-driven oxygen evolution rate at 100 uM measured at 24 degC every 15 sec upto 8 min by polarographic analysis in absence of detergent (reference value: 100 +/-5.9%). Format: functional. Set-up: scale not given: the % may be the effect or the level left.

The test system of test [6] is Auxenochlorella protothecoides. Description: In vivo inhibition of photosynthetic activity in intact Auxenochlorella protothecoides ATCC 30411 cells assessed as light-driven oxygen evolution rate at 10 uM measured at 24 degC every 15 sec upto 8 min by polarographic analysis in absence of detergent (reference value: 100 +/-5.9%). Set-up: scale not given: the % may be the effect or the level left. The class given is functional.

In test [7] the test system is Spinacia oleracea. Description: In vitro inhibition of basal rate of photosynthetic electron transport (Hill reaction) in active intact chloroplast thylakoid membrane of Spinacia oleracea (spinach) leaves assessed as inhibition of light-driven ferricyanide reduction at 10 uM measured at 24 degC at 30 secs intervals for 10 min in presence of 0.25 to 1 mM uncoupler, NH4Cl. A digest of the protocol:
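A fixed compound concentration was tested in the spinach thylakoid ferricyanide-reduction assay at increasing NH4Cl (uncoupler) levels. Activity is expressed as % of untreated samples containing the same amount of uncoupler, mean ± SE over at least six replications from two independent experiments.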

For test [8], the system named is Spinacia oleracea. Description: In vitro inhibition of uncoupled electron transport in active intact chloroplast thylakoid membrane of Spinacia oleracea (spinach) leaves assessed as light-driven ferricyanide reduction at 10 uM measured at 24 degC at 30 secs intervals for 10 min (reference value: 100 +/-4.1%). The arrangement: scale not given: the % may be the effect or the level left.

The test system of test [9] is Spinacia oleracea. Description: In vitro inhibition of phosphorylating electron transport in active intact chloroplast thylakoid membrane of Spinacia oleracea (spinach) leaves assessed as light-driven ferricyanide reduction at 10 uM measured at 24 degC at 30 secs intervals for 10 min (reference value: 100 +/-3.8%). Set-up: scale not given: the % may be the effect or the level left.

In test [10] the test system is Spinacia oleracea. Description: In vitro inhibition of basal rate of photosynthetic electron transport (Hill reaction) in active intact chloroplast thylakoid membrane of Spinacia oleracea (spinach) leaves assessed as inhibition of light-driven ferricyanide reduction at >10 uM measured at 24 degC at 30 secs intervals for 10 min.

Active and inactive are the calls of the source. No cut-off for these calls is given here.

For `O=C1OC(=Cc2ccc(Cl)cc2)C=C1Cc1ccc(Br)cc1`, the Activity turned out to be 89.4% in the test with Spinacia oleracea [1] and 94.1% with Spinacia oleracea [2].

Take `CN(C)C(=O)Nc1ccc(Cl)c(Cl)c1` [DCMU]: the Activity in test [3] is 20.7%; in test [4] it was 32.2%; in test [5] it was 38.5%; in [6], 49.9%; in the test with Spinacia oleracea [1] it was 4.9%; in the test on Spinacia oleracea [2], 6.8%.

In the case of `N#Cc1ccc(C=C2C=C(Cc3ccc(Br)cc3)C(=O)O2)cc1`, the values for the Activity with Spinacia oleracea [1] and with Spinacia oleracea [2] were 101% and 100%, respectively.

As for `COc1ccc(OC)c(/C=C2\C=C(Cc3ccc(Br)cc3)C(=O)O2)c1`, the Activity in the test with Spinacia oleracea [1] amounted to 71%; in the test with Spinacia oleracea [2] it was 94.1%.

For the compound `O=C1OC(=Cc2cccc([N+](=O)[O-])c2)C=C1Cc1ccc(Br)cc1`, the Activity is 66.9% in the test with Spinacia oleracea [1] and 72.6% in the test with Spinacia oleracea [2].

As for `COc1cc(OC)c(/C=C2\C=C(Cc3ccc(Br)cc3)C(=O)O2)c(OC)c1`, the Activity in the test on Spinacia oleracea [1] was found to be 79.9%; in the test with Spinacia oleracea [2], 84.2%.

Take `O=C1OC(=Cc2ccccc2)C=C1Cc1ccc(Br)cc1`: the Activity in test [3] was found to be 74.2%; in test [5], 82.6%; in the test with Spinacia oleracea [8] it was 95.6%; in the test on Spinacia oleracea [9], 47.9%; in the test with Spinacia oleracea [1], 42.9%; in the test on Spinacia oleracea [2], 54.1%. Moreover, the inhibition result in the test on Spinacia oleracea [7] and in the test on Spinacia oleracea [10] was “inactive” each time.

Turning to `Cc1cccc(/C=C2\C=C(Cc3ccc(Br)cc3)C(=O)O2)c1`, the values for the Activity in the test on Spinacia oleracea [1] and with Spinacia oleracea [2] were 69.7% and 72.8%, respectively.

As to `O=C1OC(=Cc2ccc(Br)cc2)C=C1Cc1ccc(Br)cc1`, the Activity with Spinacia oleracea [1] amounted to 92%; in the test with Spinacia oleracea [2], 95.4%.

In the case of `O=C1O/C(=C\c2ccc3c(c2)OCO3)C=C1Cc1ccc(Br)cc1`, the Activity was 91% with Spinacia oleracea [1] and 91.1% with Spinacia oleracea [2].

For `CN(C)c1ccc(C=C2C=C(Cc3ccc(Br)cc3)C(=O)O2)c(Cl)c1`, the Activity worked out at 91% with Spinacia oleracea [1] and 94.7% in the test on Spinacia oleracea [2].

`O=C1OC(=Cc2ccc(C(F)(F)F)cc2)C=C1Cc1ccc(Br)cc1`: the Activity came to 89.5% in test [3]; 94.5% in [5]; 79.8% in the test on Spinacia oleracea [8]; 52.1% in the test with Spinacia oleracea [9]; 48.8% in the test on Spinacia oleracea [1]; 71.7% in the test on Spinacia oleracea [2]. In the test with Spinacia oleracea [10], the inhibition entry was “inactive”.

Regarding `O=C1OC(=Cc2ccc(F)cc2)C=C1Cc1ccc(Br)cc1`, the figures for the Activity in the test with Spinacia oleracea [1] and with Spinacia oleracea [2] were 68.5% and 74%, respectively.

(Values after ChEMBL document CHEMBL3046488, “Synthesis of 3-(4-Bromobenzyl)-5-(aryl methylene)-5H-furan-2-ones and their activity as inhibitors of the photosynthetic electron transport chain” (2007).)
